CHOP inhibitor: CHOP inhibition in unfolded protein response; inhibition, % at 10 µM; 220,000 tested, 3.8% active; CHO-K1 CHOP-promoter luciferase, tunicamycin-induced, 15-18 h;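 active = compounds that reduced the stress-induced luciferase reporter signal by more than about 70% of percent inhibition, limit read from the data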
CHOP UPR activ: activators of apoptotic arm of unfolded protein response (CHOP); CHO-CHOP luciferase reporter, UPR activation, luminescence; percent of tunicamycin response over DMSO baseline; activation, % at 10 µM; 330,000 tested, 0.34% active; AID 449763;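 active = at 10 µM dose, activation of 40% or more, normalized to positive control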
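Test system: CHO CHOP reporter cells. Input: 500 CHO-CHOP cells per well. Medium: F12 with 10% FBS. Technique: luciferase luminescence. Measure: percent activation relative to tunicamycin control. Dosing: 10 µM compound, 0.5% DMSO. Timing: 16-18 h cell attachment, then 6 h compound exposure, 37 °C.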
Jurkat NFkB inh: lowers PMA/ionomycin-induced NF-kB signal in Jurkat cells. PMA/ionomycin-induced NF-kB luciferase reporter, luminescence. inhibition, % at 4 µM. 330,000 tested, 0.53% active; in the data active = inhibition above about 50%
697 NFkB inh: inhibitors of the PMA/ionomycin-induced NF-kB reporter in 697 B cells; 697 B-cell NF-kB luciferase reporter, 16 h; inhibition, % at 4 µM; 330,000 tested, 0.33% active; AID 435022; in the data active = inhibition above about 35%
XBP1 UPR activ: activators of adaptive arm of unfolded protein response (XBP1); CHO-XBP1 luciferase reporter, IRE1-XBP1 UPR activation, luminescence; percent of tunicamycin response, DMSO as zero; activation, % at 20 µM; 330,000 tested, 0.33% active;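 active = versus positive control, 20 µM dose yields 30% or more activation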
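Material: CHO cell line with stable XBP1 luciferase reporter; schedule: 16-18 h cell attachment at 37 °C, then 6 h compound exposure; signal: glow luminescence from Steady-Glo reagent; medium: serum-containing F12 medium, 10% FBS; benchmarks: tunicamycin 10 µg/mL and vehicle-only wells; read-out: percent activation relative to tunicamycin reference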
UPR CHOP confirm: confirmation of apoptotic unfolded protein response (CHOP) activators. AID 463112. shares compounds with CHOP UPR activ. activation, % at 10 µM. 1,000 tested, 64% active. CHO-CHOP cells, CHOP-luciferase reporter luminescence; percent of tunicamycin response, DMSO as zero; in the data active = activation above about 33%
UPR XBP1 confirm: adaptive UPR (XBP1) activation, confirmed | CHO-XBP1 IRE1-XBP1 luciferase reporter, luminescence | shares compounds with XBP1 UPR activ | 1,000 tested, 63% active | AID 485299 | activation, % at 20 µM;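 active = reporter signal at least 30% of the positive control's activation in two or more of four replicate wells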
Of the large screens only hits and unclear results are named; the others gave an inactive call (follow-up assays come after a bar, where shown). The sample as a whole holds a higher share of hits than the screen did.

O=C(Nc1ccc(-c2nc3ccccc3o2)cc1)c1ccc2c(c1)OCO2	CHOP inhibitor 85, CHOP UPR activ 46, XBP1 UPR activ 88 | UPR CHOP confirm inactive | UPR XBP1 confirm inactive
COc1ccc(-c2csc3nc(-c4ccc(C)cc4)oc(=O)c23)cc1OC	CHOP UPR activ 57, XBP1 UPR activ 59 | UPR CHOP confirm inactive | UPR XBP1 confirm 42
CCN(C(=O)CSc1nnc(-c2ccc(Cl)cc2)n1C)C1CCS(=O)(=O)C1 (configuration not stated)	none
CCOC(=O)N1CCN(S(=O)(=O)c2ccc(C(=O)Nc3nc4c(s3)CC(C)CC4)cc2)CC1 (configuration not stated)	CHOP inhibitor 93, CHOP UPR activ 64, XBP1 UPR activ 62 | UPR CHOP confirm 96 | UPR XBP1 confirm 116
Cc1cccnc1Nc1nc(-c2ccc(O)c(O)c2)cs1	CHOP UPR activ 155, XBP1 UPR activ 30 | UPR CHOP confirm 114 | UPR XBP1 confirm 43
Cc1sc(NC(=O)c2cc(-c3ccc(Cl)cc3)nc3ccccc23)c(C(N)=O)c1C	CHOP UPR activ 107, XBP1 UPR activ 199 | UPR CHOP confirm 85 | UPR XBP1 confirm 183
CN(/N=C\c1ccc(O)c(O)c1)c1nc(-c2ccccc2)cc(-c2ccccc2)n1	CHOP inhibitor 103, CHOP UPR activ 112, XBP1 UPR activ 66 | UPR CHOP confirm 93 | UPR XBP1 confirm 98
CC(C)CC(=O)Nc1ccc2oc(-c3cccnc3)nc2c1	none
CC(C)NC(=O)c1cc(-c2ccco2)nn1-c1ccc(Cl)cc1	none (no result: CHOP inhibitor)
O=C(CN(Cc1ccccc1)C(=O)CCC(=O)Nc1nccs1)NCc1ccccc1	none (no result: CHOP inhibitor)
COc1ccc(-c2cc(=O)oc3c(C)c(OC(=O)c4cccs4)ccc23)cc1	CHOP inhibitor 80, CHOP UPR activ 66, XBP1 UPR activ 80 | UPR CHOP confirm 89 | UPR XBP1 confirm 114
CCOC(=O)C1CCN(C(=O)CN(C)S(=O)(=O)c2ccc3c(c2)c(=O)n(C)c(=O)n3C)CC1	none (no result: CHOP inhibitor)
O=C(COc1ccc(/C=N/NC(=O)c2cc3ccccc3o2)cc1Br)Nc1ccccc1	CHOP UPR activ 275, XBP1 UPR activ 107 | UPR CHOP confirm 58 | UPR XBP1 confirm 45
COC(=O)C(C)(C)ONC(=O)Nc1ccccc1	none
CC(C)N(C(=O)COC(=O)c1cccc(S(=O)(=O)N2CC3(C)CC2CC(C)(C)C3)c1)C(C)C (configuration not stated)	none (no result: CHOP inhibitor)
CCN(CC)S(=O)(=O)c1cc(C(=O)OCC(=O)Nc2cccc(Br)c2)ccc1F	none
COc1ccc(CC(=O)NNC(=O)c2cccnc2)cc1OC	none
CS(=O)(=O)Oc1ccc2c(c1)O/C(=C\C=C\c1ccccc1)C2=O	CHOP UPR activ 154, XBP1 UPR activ 47 | UPR CHOP confirm 34 | UPR XBP1 confirm inactive
Cc1cc2cc(CNS(=O)(=O)c3ccc4ccccc4c3)ccc2n1C	none
COC(=O)c1c(NC(=O)CC2Nc3ccccc3NC2=O)sc(C)c1C (configuration not stated)	CHOP UPR activ 160, XBP1 UPR activ 47 | UPR CHOP confirm 40 | UPR XBP1 confirm 31
COc1ccc(-c2nc3c(c(=O)[nH]c(=O)n3Cc3ccccc3)n2C)cc1	none
CC1=NCCN1S(=O)(=O)c1cc(Cl)ccc1Cl	none
COc1ccc(-c2cc(=O)[nH]c(N3CCN(Cc4ccccc4)CC3)n2)cc1	none (no result: CHOP inhibitor)
CC(C)c1cccc(-c2ccc3c(c2)S(=O)(=O)c2cccc(C(=O)NCc4ccccc4Cl)c2C3=O)c1	CHOP UPR activ 49, XBP1 UPR activ 99 (no result: CHOP inhibitor) | UPR CHOP confirm 34 | UPR XBP1 confirm 109
CCOC(=O)c1cnc(Nc2nc3ccccc3o2)nc1CSC(=S)N(CC)CC	CHOP UPR activ 127, XBP1 UPR activ 33 | UPR CHOP confirm 122 | UPR XBP1 confirm inactive
CCc1ccc(CC2S/C(=C(\C#N)C(C)=O)NC2=O)cc1 (configuration not stated)	none
